Experimental data published in ChEMBL document CHEMBL1128358, “Synthesis of novel imidazobenzodiazepines as probes of the pharmacophore for "diazepam-insensitive" GABAA receptors” (J Med Chem, 1995).

Columns and labels:
[1] = molecular target: GABA-A receptor; anion channel; experiment: Binding affinity against Diazepam insensitive (DI) Gamma-aminobutyric acid A receptor; format: protein-complex assay, Rattus norvegicus
[2] = molecular target: GABA-A receptor; anion channel; experiment: Binding affinity against Diazepam sensitive (DS) Gamma-aminobutyric acid A receptor; format: protein-complex assay, Rattus norvegicus
Outline: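 [3H]Ro15-4513 displacement (~2 nM final) on washed cerebellar membranes from adult male Sprague-Dawley rats, ~100 µg tissue, 0.2 M NaCl, 50 mM Tris citrate pH 7.8. DI binding has 10 µM diazepam added. DS binding is total minus DI. Nonspecific binding uses 10 µM Ro15-1788.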

Structure (SMILES)	Ki [1] [nM]	IC50 [2] [nM]
CN1Cc2c(CO)ncn2-c2ccc(Cl)cc2C1=O	> 1000	> 1000
CCOCc1ncn2c1CN(C)C(=O)c1cc(Cl)ccc1-2	> 1000	> 500
COc1cccc(-n2[nH]c3c(cnc4ccccc43)c2=O)c1	26	
O=c1c2cnc3ccc(Cl)cc3c2[nH]n1-c1ccccc1	5.1	
COc1ccc2c(c1)ncc1c(=O)n(-c3ccccc3)[nH]c12	1.9	
COc1ccc2ncc3c(=O)n(-c4ccccc4)[nH]c3c2c1	47	
COc1ccc(-n2nc3c4cc(Cl)ccc4[nH]cc-3c2=O)cc1	1.9	
COc1ccc(-n2nc3c4ccc(OC)cc4[nH]cc-3c2=O)cc1	10	
CCOC(=O)c1ncn2c1CN(C)C(=O)c1cc(OCC)ccc1-2	40.9	7.07
CCc1ncn2c1CN(C)C(=O)c1cc(Cl)ccc1-2	> 1000	> 500
CCCCC(=O)c1ncn2c1CN(C)C(=O)c1cc(Cl)ccc1-2	> 1000	> 500
CC(=O)c1ncn2c1CN(C)C(=O)c1cc(Cl)ccc1-2	> 1000	> 1000
CN1Cc2c(CCl)ncn2-c2ccc(Cl)cc2C1=O	> 1000	> 500
CCCCCc1ncn2c1CN(C)C(=O)c1cc(Cl)ccc1-2	> 1000	> 1000
COCc1ncn2c1CN(C)C(=O)c1cc(Cl)ccc1-2	> 1000	514
COc1ccc(-n2nc3c4ccccc4[nH]cc-3c2=O)cc1	9.3	
CCOC(=O)c1ncn2c1CN(C)C(=O)c1cc(OC)ccc1-2	23.8	2.47
CC(C)N(Cc1ncn2c1CN(C)C(=O)c1cc(Cl)ccc1-2)C(C)C	> 1000	> 1000
CCN(CC)Cc1ncn2c1CN(C)C(=O)c1cc(Cl)ccc1-2	> 1000	> 1000
O=C1C2C=Nc3ccccc3C2=NN1c1ccccc1 (configuration not stated) [CGS-8216]	46	
